From ChEMBL document CHEMBL1158564, “Synthesis and biological evaluation of 1,4-diazepane derivatives as T-type calcium channel blockers” (Bioorg Med Chem Lett, 2010) come the findings set out here.

Data set [1] deals with T1, Voltage-dependent T-type calcium channel subunit alpha-1G (Homo sapiens, UniProt O43497). The data set can be described thus: Inhibition of T-type calcium channel alpha1G expressed in human HEK293 cells assessed as inhibition of KCl-induced increase in calcium level at 10 uM after 60 mins by FDSS6000 assay.
T1 sequence (O43497 whole entry): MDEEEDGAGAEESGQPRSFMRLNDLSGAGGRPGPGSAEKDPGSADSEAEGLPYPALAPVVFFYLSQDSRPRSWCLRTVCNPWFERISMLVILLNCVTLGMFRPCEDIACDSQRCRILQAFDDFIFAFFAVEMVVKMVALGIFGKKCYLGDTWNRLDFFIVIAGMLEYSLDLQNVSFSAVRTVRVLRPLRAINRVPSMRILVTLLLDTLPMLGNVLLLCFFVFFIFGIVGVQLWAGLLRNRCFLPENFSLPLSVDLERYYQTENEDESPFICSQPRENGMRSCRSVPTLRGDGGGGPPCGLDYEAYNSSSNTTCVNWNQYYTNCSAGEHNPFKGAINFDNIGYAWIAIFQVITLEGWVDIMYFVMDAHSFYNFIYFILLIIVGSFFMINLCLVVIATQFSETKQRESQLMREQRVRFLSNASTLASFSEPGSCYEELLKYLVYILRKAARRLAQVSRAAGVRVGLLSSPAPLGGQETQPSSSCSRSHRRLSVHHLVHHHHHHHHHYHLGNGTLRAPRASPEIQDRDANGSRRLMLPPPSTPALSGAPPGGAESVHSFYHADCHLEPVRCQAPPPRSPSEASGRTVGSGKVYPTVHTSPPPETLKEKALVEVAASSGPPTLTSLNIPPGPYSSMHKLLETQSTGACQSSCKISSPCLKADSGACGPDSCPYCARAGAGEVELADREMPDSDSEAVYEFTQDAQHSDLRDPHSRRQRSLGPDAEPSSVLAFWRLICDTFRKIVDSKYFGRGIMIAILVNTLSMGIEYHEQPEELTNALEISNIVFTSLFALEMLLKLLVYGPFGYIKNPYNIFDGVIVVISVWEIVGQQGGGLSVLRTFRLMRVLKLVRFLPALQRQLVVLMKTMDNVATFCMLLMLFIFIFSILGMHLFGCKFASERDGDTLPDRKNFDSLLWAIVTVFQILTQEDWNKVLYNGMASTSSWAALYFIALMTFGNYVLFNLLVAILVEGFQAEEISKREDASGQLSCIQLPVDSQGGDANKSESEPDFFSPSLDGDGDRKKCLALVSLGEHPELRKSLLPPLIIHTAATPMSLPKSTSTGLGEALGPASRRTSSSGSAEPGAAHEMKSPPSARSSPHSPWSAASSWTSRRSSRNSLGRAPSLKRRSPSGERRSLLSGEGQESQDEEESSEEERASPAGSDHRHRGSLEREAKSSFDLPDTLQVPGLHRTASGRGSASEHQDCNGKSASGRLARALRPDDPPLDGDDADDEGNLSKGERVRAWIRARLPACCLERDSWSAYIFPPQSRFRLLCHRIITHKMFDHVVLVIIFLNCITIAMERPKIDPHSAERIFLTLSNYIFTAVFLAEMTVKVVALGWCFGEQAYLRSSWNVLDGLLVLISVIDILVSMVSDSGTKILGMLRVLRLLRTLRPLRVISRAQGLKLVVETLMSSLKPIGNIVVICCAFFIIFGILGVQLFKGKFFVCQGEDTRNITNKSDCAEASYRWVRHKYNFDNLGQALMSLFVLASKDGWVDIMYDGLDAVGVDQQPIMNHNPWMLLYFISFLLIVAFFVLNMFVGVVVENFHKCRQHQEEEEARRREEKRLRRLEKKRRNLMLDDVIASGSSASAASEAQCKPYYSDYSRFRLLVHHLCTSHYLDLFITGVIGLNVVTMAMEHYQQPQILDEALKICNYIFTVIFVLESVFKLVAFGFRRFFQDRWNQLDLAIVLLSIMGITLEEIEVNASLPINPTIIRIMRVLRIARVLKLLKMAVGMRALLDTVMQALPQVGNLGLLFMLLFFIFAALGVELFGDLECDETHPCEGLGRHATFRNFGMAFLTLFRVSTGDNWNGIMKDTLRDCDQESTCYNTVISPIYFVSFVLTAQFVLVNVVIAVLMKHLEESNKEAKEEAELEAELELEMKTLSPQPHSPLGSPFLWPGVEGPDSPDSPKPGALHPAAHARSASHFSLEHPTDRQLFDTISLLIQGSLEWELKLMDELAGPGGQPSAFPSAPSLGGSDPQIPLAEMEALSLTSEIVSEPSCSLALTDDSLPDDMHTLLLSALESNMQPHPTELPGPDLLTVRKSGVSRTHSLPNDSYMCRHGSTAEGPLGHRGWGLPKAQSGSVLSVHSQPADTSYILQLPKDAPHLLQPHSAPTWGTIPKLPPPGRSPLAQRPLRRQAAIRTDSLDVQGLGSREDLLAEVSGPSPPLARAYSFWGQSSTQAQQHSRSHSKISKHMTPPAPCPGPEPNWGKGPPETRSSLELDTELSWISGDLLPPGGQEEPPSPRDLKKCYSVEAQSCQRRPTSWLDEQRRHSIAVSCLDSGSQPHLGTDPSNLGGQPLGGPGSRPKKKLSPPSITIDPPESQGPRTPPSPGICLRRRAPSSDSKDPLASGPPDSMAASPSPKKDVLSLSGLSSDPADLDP
The target of data set [2] is T1, Voltage-dependent T-type calcium channel subunit alpha-1G. The data set can be described thus: Inhibition of T-type calcium channel alpha1G expressed in human HEK293 cells assessed as inhibition of peak currents by whole-cell patch-clamp method. The format is cell-based. The method, boiled down:
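Whole-cell recording of α1G T-type Ca²⁺ currents, evoked every 15 s by a 50 ms depolarizing step from −100 mV to −30 mV. Peak-current inhibition was measured across compound concentrations. IC50 was obtained by fitting raw data to dose–response curves.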

Data set [3] is described as follows: Half life in po dosed rat. The format is ADME, organism-based. The conditions noted are these: in vivo. The method, boiled down: (§1)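 Rat plasma pharmacokinetics after intravenous (n = 4) or oral (n = 3) dosing. Brain-to-plasma ratio, Cmax, Tmax, half-life, Vdss and oral bioavailability were derived per route. Values are given as mean with standard deviation.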

Data set [4] in a line: Cmax in po dosed rat. The format is ADME, organism-based. Details: route oral. The settings on record: in vivo. The method, boiled down: as §1
Data set [5] is described as follows: Ratio of drug level in brain to plasma in iv dosed rat. The settings on record: read-out: BPR. The format is ADME, organism-based. The method, boiled down: as §1
The nature of data set [6]: Ratio of drug level in brain to plasma in po dosed rat. The format is ADME, organism-based. The conditions noted are these: read-out: BPR. The method, boiled down:
as §1

A short description of data set [7]: Half life in iv dosed rat. It is filed as ADME, organism-based. The settings on record: in vivo. In a few lines:
as §1

The nature of data set [8]: Volume of distribution at steady state in iv dosed rat. It is filed as ADME, organism-based. The conditions noted are these: in vivo, read-out: Vdss. In a few lines:
as §1

Data set [9] addresses Voltage-gated inwardly rectifying potassium channel KCNH2 (Homo sapiens, UniProt Q12809). Put plainly: Inhibition of human ERG.
The target in data set [10] is Voltage-dependent N-type calcium channel subunit alpha-1B (Homo sapiens, UniProt Q00975). Put plainly: Inhibition of N-type calcium channel Alpha-1B.
Data set [11] is described as follows: Tmax in po dosed rat. The format is ADME, organism-based. The conditions noted are these: in vivo. The method, boiled down: as §1
Data set [12] can be described thus: Oral bioavailability in rat. It is filed as ADME, organism-based. The settings on record: in vivo. In a few lines:
as §1

Sequence of Voltage-gated inwardly rectifying potassium channel KCNH2 (Q12809 whole entry): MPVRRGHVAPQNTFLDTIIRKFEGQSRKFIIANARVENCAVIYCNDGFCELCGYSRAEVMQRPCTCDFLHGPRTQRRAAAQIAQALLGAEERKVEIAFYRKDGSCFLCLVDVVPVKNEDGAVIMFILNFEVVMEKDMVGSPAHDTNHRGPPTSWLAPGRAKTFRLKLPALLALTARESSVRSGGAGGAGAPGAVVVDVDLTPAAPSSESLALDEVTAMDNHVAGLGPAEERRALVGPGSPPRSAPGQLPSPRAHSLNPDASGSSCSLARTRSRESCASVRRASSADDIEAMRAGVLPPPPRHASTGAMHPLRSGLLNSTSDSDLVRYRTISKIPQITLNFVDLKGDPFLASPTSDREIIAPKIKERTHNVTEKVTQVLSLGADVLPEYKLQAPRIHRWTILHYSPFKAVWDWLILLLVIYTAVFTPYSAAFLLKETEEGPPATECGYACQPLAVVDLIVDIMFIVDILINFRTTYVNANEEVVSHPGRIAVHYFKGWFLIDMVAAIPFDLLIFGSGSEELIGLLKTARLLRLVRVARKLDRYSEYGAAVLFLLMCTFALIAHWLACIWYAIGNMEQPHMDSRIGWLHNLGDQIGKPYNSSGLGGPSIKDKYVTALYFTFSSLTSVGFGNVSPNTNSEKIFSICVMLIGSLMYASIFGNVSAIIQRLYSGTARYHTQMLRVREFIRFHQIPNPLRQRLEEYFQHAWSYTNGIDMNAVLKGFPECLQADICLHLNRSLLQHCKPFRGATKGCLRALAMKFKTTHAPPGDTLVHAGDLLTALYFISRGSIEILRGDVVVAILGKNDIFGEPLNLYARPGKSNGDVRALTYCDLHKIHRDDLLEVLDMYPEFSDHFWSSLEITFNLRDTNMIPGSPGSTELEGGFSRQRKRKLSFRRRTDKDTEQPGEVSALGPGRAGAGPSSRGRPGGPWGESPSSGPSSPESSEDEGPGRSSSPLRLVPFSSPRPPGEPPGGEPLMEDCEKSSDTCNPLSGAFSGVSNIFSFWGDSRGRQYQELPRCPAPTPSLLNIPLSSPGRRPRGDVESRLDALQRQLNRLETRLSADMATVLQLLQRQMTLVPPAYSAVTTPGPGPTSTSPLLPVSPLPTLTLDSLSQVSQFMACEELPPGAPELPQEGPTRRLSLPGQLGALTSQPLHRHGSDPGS

For orientation: inhibition means the drop in the measured response relative to a control, in per cent. On to `O=C(CN1CCCN(Cc2nc3ccccc3[nH]2)CC1)Nc1ccc(F)cc1`, for which, in [1], the inhibition is 46.6%.
Regarding `COc1cccc(NC(=O)CN2CCCN(Cc3nc4ccccc4[nH]3)CC2)c1`, the inhibition in data set [1] was determined as 46.1%.
In the case of `Cc1ccc(NC(=O)CN2CCCN(Cc3nc4ccccc4[nH]3)CC2)c(C)c1`, in data set [1], the inhibition was 47.6%.
As a reminder, the IC50 is the concentration needed to halve the response being measured. As to `CCc1cccc(CC)c1NCC(=O)N1CCCN(Cc2nc3ccccc3[nH]2)CC1`, the inhibition in [1] amounted to 62.4%. For the same molecule, in data set [2], the IC50 came out at 4 µM.
Turning to `O=C(CN1CCCN(Cc2nc3ccccc3[nH]2)CC1)Nc1cccc(Cl)c1`, the inhibition in data set [1] was found to be 41.7%.
As to `O=C(CNc1cccc(F)c1)N1CCCN(Cc2nc3ccccc3[nH]2)CC1`, the inhibition in [1] was determined as 7.52%.
The term half-life denotes the time in which the quantity being followed falls by half. A higher half-life goes with slow decline. In general, Cmax refers to the maximum level reached in the sampled fluid or tissue. In general, Tmax refers to the time from dosing to the highest level. As usually defined, the bioavailability is the share of a dose that reaches the circulation, judged against a reference dose that is usually intravenous. A low value points to poor availability. Take `O=C(CN1CCCN(Cc2nc3ccccc3[nH]2)CC1)Nc1ccc(C(F)(F)F)cc1`: the half-life in [3] stood at 4.34 h; in data set [7], 5.67 h. In data set [4], this molecule had a peak concentration (Cmax) of 2.28 µg/mL. The Kp in data set [5] came to 0.438; in [6], 0.105. Besides, in data set [8], the Vd worked out at 2.33 L/kg. Besides, the inhibition in [1] was 60.7%. Also, the IC50 in [9] is 4.97 µM; in [10], 28.7 µM; in data set [2], 1.23 µM. Also, in data set [11], the time of peak concentration (Tmax) is 2 h. Besides, the bioavailability in data set [12] is 43.4%.
As to `Cc1cccc(C)c1NC(=O)CN1CCCN(Cc2nc3ccccc3[nH]2)CC1`, the inhibition in [1] is 39.8%.
Regarding `O=C(CNc1cccc(Cl)c1)N1CCCN(Cc2nc3ccccc3[nH]2)CC1`, in [1], the inhibition worked out at 40.9%.
For `CCc1cccc(CC)c1NC(=O)CN1CCCN(Cc2nc3ccccc3[nH]2)CC1`, in data set [1], the inhibition turned out to be 57.4%. In addition, the IC50 in data set [2] worked out at 2.08 µM.
For `Cc1cccc(NCC(=O)N2CCCN(Cc3nc4ccccc4[nH]3)CC2)c1`, the inhibition in data set [1] came to 8.48%.
Take `O=C(CN1CCCN(Cc2nc3ccccc3[nH]2)CC1)Nc1cccc(C(F)(F)F)c1`: the inhibition in data set [1] was 60.1%.
Turning to `O=C(CNc1ccccc1F)N1CCCN(Cc2nc3ccccc3[nH]2)CC1`, the inhibition in [1] is 22.3%.
As for `Cc1ccccc1NC(=O)CN1CCCN(Cc2nc3ccccc3[nH]2)CC1`, the inhibition in data set [1] was determined as 51.8%.
With `O=C(CN1CCCN(Cc2nc3ccccc3[nH]2)CC1)Nc1ccc(Cl)cc1`, the inhibition in data set [1] turned out to be 51.3%.
With `O=C(CN1CCCN(Cc2nc3ccccc3[nH]2)CC1)Nc1ccccc1Cl`, in data set [1], the inhibition came out at 56.8%. Besides, in [2], the 50% inhibitory concentration (IC50) worked out at 1.47 µM.
As for `O=C(CN1CCCN(Cc2nc3ccccc3[nH]2)CC1)Nc1ccccc1F`, the inhibition in [1] came out at 32.4%.
With `Cc1ccc(NCC(=O)N2CCCN(Cc3nc4ccccc4[nH]3)CC2)c(C)c1`, in data set [1], the inhibition amounted to 21.1%.
As to `Cc1ccc(NC(=O)CN2CCCN(Cc3nc4ccccc4[nH]3)CC2)cc1`, the inhibition in data set [1] worked out at 44.8%.
Consider `O=C(CNc1ccc(C(F)(F)F)cc1)N1CCCN(Cc2nc3ccccc3[nH]2)CC1`, for which the inhibition in data set [1] was found to be 28.2%.
As for `O=C(CNc1ccc(F)cc1)N1CCCN(Cc2nc3ccccc3[nH]2)CC1`, in data set [1], the inhibition worked out at 12.8%.
Turning to `Cc1cccc(NC(=O)CN2CCCN(Cc3nc4ccccc4[nH]3)CC2)c1`, the inhibition in [1] was found to be 54.8%.
Regarding `O=C(CN1CCCN(Cc2nc3ccccc3[nH]2)CC1)Nc1ccccc1C(F)(F)F`, the inhibition in data set [1] turned out to be 41.7%.
As for `O=C(CNc1ccccc1C(F)(F)F)N1CCCN(Cc2nc3ccccc3[nH]2)CC1`, in data set [1], the inhibition was determined as 66%. Also, the results for the IC50 in data set [9] and in [2] were 1.32 µM and 3.17 µM, respectively.
As for `Cc1ccccc1NCC(=O)N1CCCN(Cc2nc3ccccc3[nH]2)CC1`, in data set [1], the inhibition is 7.04%.
The same measure, in the same setting: for `COc1ccccc1NCC(=O)N1CCCN(Cc2nc3ccccc3[nH]2)CC1` the value was 8.29%.
Regarding `O=C(CNc1cccc(C(F)(F)F)c1)N1CCCN(Cc2nc3ccccc3[nH]2)CC1`, the inhibition in [1] was 27.3%.
Turning to `COc1cccc(NCC(=O)N2CCCN(Cc3nc4ccccc4[nH]3)CC2)c1`, the inhibition in [1] was determined as 1.54%.
Take `Cc1ccc(NCC(=O)N2CCCN(Cc3nc4ccccc4[nH]3)CC2)cc1`: the inhibition in data set [1] amounted to 16.4%.
Consider `Cc1ccc(NC(=O)CN2CCCN(Cc3nc4ccccc4[nH]3)CC2)cc1C`, for which the inhibition in [1] is 56.2%. Besides, the concentration for half-maximal inhibition (IC50) in data set [2] came out at 2.39 µM.
In the case of `O=C(CN1CCCN(Cc2nc3ccccc3[nH]2)CC1)Nc1cccc(F)c1`, the inhibition in data set [1] is 46.4%.
For `COCC(=O)O[C@]1(CCN(C)CCCc2nc3ccccc3[nH]2)CCc2cc(F)ccc2[C@@H]1C(C)C` [MIBEFRADIL], in data set [10], the IC50 was found to be 1.34 µM.
For the molecule `COc1ccc(NCC(=O)N2CCCN(Cc3nc4ccccc4[nH]3)CC2)cc1`, in data set [1], the inhibition is 0.92%.
`O=C(CNc1ccccc1Cl)N1CCCN(Cc2nc3ccccc3[nH]2)CC1`: the inhibition in data set [1] worked out at 32.2%.
As to `Cc1cccc(C)c1NCC(=O)N1CCCN(Cc2nc3ccccc3[nH]2)CC1`, in data set [1], the inhibition came out at 29.5%.
On the same count and under the same terms, for `O=C(CNc1ccc(Cl)cc1)N1CCCN(Cc2nc3ccccc3[nH]2)CC1` the value was 36.9%.
For the molecule `COc1ccccc1NC(=O)CN1CCCN(Cc2nc3ccccc3[nH]2)CC1`, the inhibition in [1] was found to be 59.1%. In addition, the 50% inhibitory concentration (IC50) in [2] was determined as 12.6 µM.
Regarding `COc1ccc(NC(=O)CN2CCCN(Cc3nc4ccccc4[nH]3)CC2)cc1`, the inhibition in [1] came out at 32.4%.
On to `Cc1ccc(NCC(=O)N2CCCN(Cc3nc4ccccc4[nH]3)CC2)cc1C`, for which the inhibition in data set [1] was 16.5%.
